Results on 13 compounds are retold here after ChEMBL document CHEMBL1124861, “Thermodynamics of the interaction of inhibitors with the binding site of recombinant human renin” (J Med Chem, 1990).

*1 amine or outer side, *2 acyl side, *3 side chain or, on linkers, in order; H or OH if unused. Where a SMILES comes first, the peptide text is derived from it. [ ]: non-standard residue; d: D form. The star is where a group is joined. ξ: configuration not given here. Sta(3ξ) = CC(C)C[C@H](N[*:1])C(O)CC(=O)[*:2]; Sta = CC(C)C[C@H](N)[C@@H](O)CC(=O)O; Isovaleryl = CC(C)CC(=O)*

The experiment concerns the target T1, Renin (Homo sapiens, UniProt P00797).
T1 sequence (P00797 whole entry): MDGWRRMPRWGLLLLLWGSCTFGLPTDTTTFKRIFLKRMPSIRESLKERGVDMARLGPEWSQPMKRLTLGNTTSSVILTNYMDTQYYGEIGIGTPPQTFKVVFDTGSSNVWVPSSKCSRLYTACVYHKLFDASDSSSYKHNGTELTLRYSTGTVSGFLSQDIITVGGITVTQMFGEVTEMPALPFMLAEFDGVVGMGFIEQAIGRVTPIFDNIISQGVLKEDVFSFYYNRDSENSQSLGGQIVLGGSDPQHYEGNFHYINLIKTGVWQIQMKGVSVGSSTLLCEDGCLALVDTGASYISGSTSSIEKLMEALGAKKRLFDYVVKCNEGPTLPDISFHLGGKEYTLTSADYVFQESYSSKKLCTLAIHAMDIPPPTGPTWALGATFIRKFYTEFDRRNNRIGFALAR
Put plainly: Dissociation constant (Kd) of renin inhibitor was determined over a temperature range of 8-37 degree by the fluorescence displacement assay. The procedure, abridged: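 Recombinant human renin, purified, with stock concentration set by amino acid analysis. Competitive displacement of a dansylated fluorescent peptide inhibitor, read on a spectrofluorometer in ratio mode at 8–37 °C. Unlabeled-inhibitor Kd was calculated from probe Kd, probe concentration, fraction of probe bound, total inhibitor and enzyme concentrations. Duplicates were run at two inhibitor concentrations, and van't Hoff plots were built.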
With H-PHPFHFFIHK-OH, binding was put at a Kd of 810 nM.

`CC[C@H](C)[C@H](NC(=O)[C@@H](C[C@H](O)[C@H](CC(C)C)NC(=O)[C@H](Cc1c[nH]cn1)NC(=O)[C@H](Cc1ccccc1)NC(=O)[C@H]1CCCN1C(C)=O)C(C)C)C(N)=O`: the affinity, expressed as Kd, was 1.3 nM.

With `CC[C@H](C)[C@H](NC(=O)[C@@H](C[C@H](O)[C@H](CC(C)C)NC(=O)[C@H](Cc1c[nH]cn1)NS(=O)(=O)c1cccc2c(N(C)C)cccc12)C(C)C)C(=O)NCc1ccccn1`, the Kd (commonly the concentration at which binding is half-saturated) is 1000 nM.

Take `CC[C@H](C)[C@H](NC(=O)C[C@H](O)[C@H](CC(C)C)NC(=O)[C@H](Cc1c[nH]cn1)NC(=O)[C@H](Cc1ccccc1)NC(=O)[C@@H]1CCCN1C(C)=O)C(N)=O` (Ac-PFH[Sta]I-NH2): the Kd amounted to 98 nM.

For the compound `CC[C@H](C)[C@H](NC(=O)C[C@H](O)[C@H](CC(C)C)NC(=O)[C@H](Cc1cnc[nH]1)NC(=O)[C@H](Cc1ccccc1)NC(C)=O)C(N)=O` (Ac-FH[Sta]I-NH2), the Kd was 204 nM.

For `CCC(C)CNC(=O)[C@H](Cc1ccccc1)NC[C@H](Cc1ccccc1)NC(=O)[C@H](Cc1cnc[nH]1)NC(=O)[C@H](Cc1ccccc1)NC(=O)[C@@H]1CCCN1C(C)=O` (stereo partly drawn), the Kd came out at 2.5 nM.

Regarding `CC[C@H](C)[C@H](NC(=O)[C@@H](C[C@H](O)[C@H](CC(C)C)NC(=O)[C@H](Cc1cnc[nH]1)NC(=O)[C@H](Cc1ccccc1)NC(C)=O)C(C)C)C(N)=O`, binding was put at a Kd of 370 nM.

`CC[C@H](C)[C@H](NC(=O)[C@@H](C[C@H](O)[C@H](CC(C)C)NC(=O)[C@H](Cc1cnc[nH]1)NC(=O)[C@H](Cc1ccccc1)NC(=O)[C@@H]1CCCN1C(C)=O)C(C)C)C(N)=O`: binding was put at a Kd of 5.4 nM.

`CC[C@H](C)[C@H](NC(=O)CC(O)[C@H](CC(C)C)NC(=O)[C@H](Cc1c[nH]cn1)NC(=O)[C@H](Cc1ccccc1)NC(=O)[C@@H]1CCCN1C(=O)[C@H](Cc1c[nH]cn1)NC(=O)CC(C)C)C(=O)N[C@@H](Cc1ccccc1)C(N)=O` (stereo partly drawn) (Isovaleryl-HPFH[Sta(3ξ)]IF-NH2) returned a Kd of 1.7 nM.

Compound `CC[C@H](C)[C@H](NC(=O)[C@@H](NC[C@H](CC(C)C)NC(=O)[C@H](Cc1c[nH]cn1)NC(=O)[C@H](Cc1ccccc1)NC(=O)[C@@H]1CCCN1C(=O)[C@H](Cc1c[nH]cn1)NC(=O)[C@@H]1CCCN1)C(C)C)C(=O)N[C@@H](Cc1c[nH]cn1)C(=O)N[C@@H](CCCCN)C(=O)O` gave a Kd of 8 nM.

`CC[C@H](C)[C@H](NC(=O)C[C@H](O)[C@H](CC(C)C)NC(=O)[C@H](Cc1c[nH]cn1)NC(=O)[C@H](Cc1ccccc1)NC(=O)[C@@H]1CCCN1C(=O)[C@H](Cc1c[nH]cn1)NC(C)=O)C(N)=O` (Ac-HPFH[Sta]I-NH2) returned a Kd of 23 nM.

As for `CC(=O)N[C@@H](Cc1ccccc1)C(=O)N[C@@H](Cc1c[nH]cn1)C(=O)N[C@H](CN[C@@H](Cc1ccccc1)C(N)=O)Cc1ccccc1`, the Kd amounted to 220 nM.

The compound `CC(=O)N1CCC[C@H]1C(=O)N[C@@H](Cc1ccccc1)C(=O)N[C@@H](Cc1c[nH]cn1)C(=O)N[C@H](CN[C@@H](Cc1ccccc1)C(N)=O)Cc1ccccc1` showed a Kd of 29 nM.
